Source: ChEMBL document CHEMBL1153900, “Structure-activity studies of echinomycin antibiotics against drug-resistant and biofilm-forming Staphylococcus aureus and Enterococcus faecalis” (Bioorg Med Chem Lett, 2009)
Values after ≈ are worked out from the molar mass of the structure shown. Active and inactive are the calls of the source. No cut-off for these calls is given here.

Key:
Staphylococcus aureus [1] = experiment: Antimicrobial activity against methicillin-resistant Staphylococcus aureus L32 clinical isolate by CLIS method; assay type: functional
Method in brief: (§1)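 MIC and MBC determined against biofilm-forming strains: MSSA ATCC 35556, E. faecalis ATCC 29212, and two clinical biofilm-forming MRSA isolates (L32, L44) obtained from patient blood samples.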

Staphylococcus aureus [2] = experiment: Antimicrobial activity against methicillin-resistant Staphylococcus aureus L44 clinical isolate by CLIS method; assay type: functional; method in brief: as §1
HCT-116 = experiment: Cytotoxicity against human HCT116 cells; assay type: functional, cell-based
Staphylococcus aureus [3] = experiment: Antimicrobial activity against methicillin-resistant Staphylococcus aureus L32 clinical isolate assessed as reduction in bacterial load at 2 X MIC over 24 hrs by time-kill assay; assay type: functional
Method in brief: (§2)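 Time-kill assay at 2× and 4× MIC over 24 h. Starting inoculum 5 × 10⁵ CFU/mL. Read-out is the mean change in bacterial density (log₁₀ CFU/mL) from the starting inoculum at 24 h, compared with a growth control.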

Staphylococcus aureus [4] = experiment: Antimicrobial activity against methicillin-resistant Staphylococcus aureus L44 clinical isolate assessed as reduction in bacterial load at 2 X MIC over 24 hrs by time-kill assay; assay type: functional; method in brief: as §2
Staphylococcus aureus [5] = experiment: Antimicrobial activity against methicillin-resistant Staphylococcus aureus L32 clinical isolate assessed as reduction in bacterial load at 4 fold MIC over 24 hrs by time-kill assay; assay type: functional; method in brief: as §2
Staphylococcus aureus [6] = experiment: Antimicrobial activity against methicillin-resistant Staphylococcus aureus L44 clinical isolate assessed as reduction in bacterial load at 4 fold MIC over 24 hrs by time-kill assay; assay type: functional; method in brief: as §2
Staphylococcus aureus [7] = experiment: Inhibition of methicillin-susceptible Staphylococcus aureus ATCC […] biofilm formation assessed as concentration required to eradicate growth after 24 hrs; assay type: functional
Method in brief: (§3)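 Modified Calgary pin-lid biofilm device, testing sessile bacteria seeded from an established biofilm. MBIC is the concentration giving no visible growth after 24 h incubation of preformed biofilm with antibiotic. MBEC is the minimal concentration that eradicates CFU/mL growth from the biofilm.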

Staphylococcus aureus [8] = experiment: Inhibition of Staphylococcus aureus ATCC 35556 biofilm formation at MIC
Enterococcus faecalis [9] = experiment: Inhibition of Enterococcus faecalis ATCC 29212 biofilm formation at MIC
Enterococcus faecalis [10] = experiment: Antimicrobial activity against Enterococcus faecalis ATCC 29212 by CLIS method
Staphylococcus aureus [11] = experiment: Antimicrobial activity against methicillin-susceptible Staphylococcus aureus ATCC 35556 by CLIS method
Enterococcus faecalis [12] = experiment: Inhibition of Enterococcus faecalis ATCC 29212 biofilm formation assessed as visible growth after 24 hrs
Staphylococcus aureus [13] = experiment: Inhibition of methicillin-susceptible Staphylococcus aureus ATCC 35556 biofilm formation assessed as visible growth after 24 hrs
Enterococcus faecalis [14] = experiment: Inhibition of Enterococcus faecalis ATCC 29212 biofilm formation assessed as concentration required to eradicate growth after 24 hrs
Enterococcus faecalis [15] = experiment: Antimicrobial activity against Enterococcus faecalis ATCC 29212 assessed as reduction in bacterial load at 2 X MIC over 24 hrs by time-kill assay
Enterococcus faecalis [16] = experiment: Antimicrobial activity against Enterococcus faecalis ATCC 29212 assessed as reduction in bacterial load at 4 fold MIC over 24 hrs by time-kill assay
Staphylococcus aureus [17] = experiment: Antimicrobial activity against methicillin-susceptible Staphylococcus aureus ATCC 35556 assessed as reduction in bacterial load at 2 X MIC over 24 hrs by time-kill assay
Staphylococcus aureus [18] = experiment: Antimicrobial activity against methicillin-susceptible Staphylococcus aureus ATCC 35556 assessed as reduction in bacterial load at 4 fold MIC over 24 hrs by time-kill assay
Staphylococcus aureus [19] = experiment: Inhibition of methicillin-resistant Staphylococcus aureus L32 clinical isolate biofilm formation assessed as visible growth after 24 hrs; assay type: functional; method in brief: as §3
Staphylococcus aureus [20] = experiment: Inhibition of methicillin-resistant Staphylococcus aureus L32 clinical isolate biofilm formation assessed as concentration required to eradicate growth after 24 hrs; assay type: functional, isolateL32; method in brief: as §3
Staphylococcus aureus [21] = experiment: Inhibition of methicillin-resistant Staphylococcus aureus L44 clinical isolate biofilm formation assessed as visible growth after 24 hrs; assay type: functional; method in brief: as §3
Staphylococcus aureus [22] = experiment: Inhibition of methicillin-resistant Staphylococcus aureus L44 clinical isolate biofilm formation assessed as concentration required to eradicate growth after 24 hrs; assay type: functional; method in brief: as §3
Staphylococcus aureus [23] = experiment: Inhibition of methicillin-susceptible Staphylococcus aureus ATCC 35556 biofilm formation assessed as concentration required to eradicate growth after 24 hrs

Row | Compound | MBC (Staphylococcus aureus [1]) [µM] | MIC (Staphylococcus aureus [1]) [µM] | MBC (Staphylococcus aureus [2]) [µM] | MIC (Staphylococcus aureus [2]) [µM] | IC50 (HCT-116) [µM] | log10CFU/ml (Staphylococcus aureus [3]) | log10CFU/ml (Staphylococcus aureus [4]) | log10CFU/ml (Staphylococcus aureus [5]) | log10CFU/ml (Staphylococcus aureus [6]) | Activity (Staphylococcus aureus [8]) | Activity (Enterococcus faecalis [9]) | MBC (Enterococcus faecalis [10]) [µM] | MIC (Enterococcus faecalis [10]) [µM] | MBC (Staphylococcus aureus [11]) [µM] | MIC (Staphylococcus aureus [11]) [µM] | MBIC (Staphylococcus aureus [13]) [µM] | log10CFU/ml (Enterococcus faecalis [15]) | log10CFU/ml (Enterococcus faecalis [16]) | log10CFU/ml (Staphylococcus aureus [17]) | log10CFU/ml (Staphylococcus aureus [18]) | further results
1 | CS[C@@H]1[C@H]2C(=O)N(C)[C@@H](C(C)C)C(=O)OC[C@@H](NC(=O)c3cnc4ccccc4n3)C(=O)N[C@@H](C)C(=O)N(C)[C@@H](C[S+]1[O-])C(=O)N(C)[C@@H](C(C)C)C(=O)OC[C@@H](NC(=O)c1cnc3ccccc3n1)C(=O)N[C@@H](C)C(=O)N2C (stereo partly drawn) | 7.17 (≈ 8.01 µg/mL) | 1.79 (≈ 2 µg/mL) | 7.17 (≈ 8.01 µg/mL) | 1.79 (≈ 2 µg/mL) | 0.4 | -1.35 | -1.09 | -2.15 | -2.24 | Active | Active | > 14 | 0.22 (≈ 0.246 µg/mL) | 3.58 (≈ 4 µg/mL) | 0.9 (≈ 1.01 µg/mL) | 3.6 | 0.69 | -1.04 | -3.39 | -3.24 | MBEC (Staphylococcus aureus [7]): >4 µM; MBEC (Enterococcus faecalis [12]): >4 µM; MBEC (Enterococcus faecalis [14]): >4 µM
2 | CS[C@H]1SC[C@H](N(C)C(=O)[C@H](C)NC(=O)[C@@H](CO)NC(=O)c2cnc3ccccc3n2)C(=O)N(C)[C@@H](C(C)C)C(=O)OC[C@@H](NC(=O)c2cnc3ccccc3n2)C(=O)N[C@@H](C)C(=O)N(C)[C@@H]1C(=O)N(C)[C@H](C(=O)O)C(C)C [DEPSIECHINOSERINE] | > 14 | > 14 | > 14 | > 14 | 4.6 |  |  |  |  |  |  | > 14 | 14 (≈ 15.7 µg/mL) | > 14 | > 14 |  |  |  |  |  | 
3 | CS[C@H]1SC[C@H]2C(=O)N(C)[C@@H](C(C)C)C(=O)OC[C@@H](NC(=O)c3cnc4ccccc4n3)C(=O)N[C@@H](C)C(=O)N(C)[C@@H]1C(=O)N(C)[C@@H](C(C)C)C(=O)OC[C@@H](NC(=O)c1cnc3ccccc3n1)C(=O)N[C@@H](C)C(=O)N2C [ECHINOMYCIN] | 0.91 (≈ 1 µg/mL) | 0.03 (≈ 0.033 µg/mL) | 0.45 (≈ 0.496 µg/mL) | 0.03 (≈ 0.033 µg/mL) | < 0.003 | 0.61 | 0.423 | -2.39 | -1.23 | Active | Active | 0.11 (≈ 0.121 µg/mL) | 0.01 (≈ 0.011 µg/mL) | 0.45 (≈ 0.496 µg/mL) | 0.01 (≈ 0.011 µg/mL) | 0.03 | 0.04 | -1.42 | -1.54 | -1.79 | MBIC (Staphylococcus aureus [19]): >4 µM; MBIC (Staphylococcus aureus [20]): >4 µM; MBIC (Staphylococcus aureus [21]): >4 µM; MBIC (Staphylococcus aureus [22]): >4 µM; MBIC (Enterococcus faecalis [12]): 0.22 µM; MBIC (Enterococcus faecalis [14]): 0.22 µM; MBEC (Staphylococcus aureus [23]): 0.22 µM
4 | CS[C@@H](SC[C@@H](C(=O)N(C)[C@H](C(=O)O)C(C)C)N(C)C(=O)[C@H](C)NC(=O)[C@@H](CO)NC(=O)c1cnc2ccccc2n1)[C@@H](C(=O)N(C)[C@H](C(=O)O)C(C)C)N(C)C(=O)[C@H](C)NC(=O)[C@@H](CO)NC(=O)c1cnc2ccccc2n1 [ECHINOSERINE] | > 14 | > 14 | > 14 | > 14 | 13.4 |  |  |  |  |  |  | > 14 | > 14 | > 14 | > 14 |  |  |  |  |  | 
